Source: paper PMC5598404 (Toxicology Reports, 2015)

Assays:
[1] = tested on: human breast cancer Sk-Br-3 cells; test: CytoTox 96 Non-Radioactive Cytotoxicity Assay, breast cancer Sk-Br-3 cells; format: cell-based
Summary of the method: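 Sk-Br-3 cells (ATCC) were kept in ATCC-formulated medium under 5% CO2 at 37 °C, plated at 10,000 cells/well and grown to 70–80% confluence. They were then exposed for 24 h or 48 h to test compounds from DMSO stocks at 400, 200, 100, 50 and 25 μg/mL. Cells given 2% DMSO (final) were the negative control. Cytotoxicity was read by CytoTox 96 kit in three independent experiments, each run in triplicate.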

[2] = tested on: human breast cancer MCF7 cells; test: CytoTox 96 Non-Radioactive Cytotoxicity Assay, breast cancer MCF7 cells; format: cell-based; settings: MCF7, 12.5-200 μg/mL, 24 h and 48 h
Summary of the method: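 MCF7 cells from ATCC, grown in ATCC-formulated medium at 37 °C and 5% CO2. Seeded at 10,000 cells/well and grown to 70–80% confluence. Test compounds (DMSO stocks) were added at 200, 100, 50, 25 and 12.5 μg/mL (≈ μM, MW ~1000) for 24 h and 48 h. Negative control was 2% final DMSO. Read by CytoTox 96 kit; three independent experiments, each in triplicate.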

[3] = contain methionine sulfoxide in their ring; cited from earlier work

## NαC-[Met-Leu-Val-Phe-Pro-Leu-Phe-Ile] (head to tail) [[MetO]-LOB1, [1-8-NαC],[1-Rs,Ss-MetO]-linusorb-B1]
[1]; Sk-Br-3, 24 h exposure, 400 μg/mL, three independent experiments in triplicate
  Cytotoxicity towards Sk-Br-3 cells, 24 h, 400 μg/mL: 28%
[1]; Sk-Br-3, 24 h exposure, 25-400 μg/mL
  Concentration dependence of cytotoxicity towards Sk-Br-3 cells: only showed cytotoxicity at 400 μg/mL
[1]; Sk-Br-3, 48 h exposure, 400 μg/mL, three independent experiments in triplicate
  Cytotoxicity towards Sk-Br-3 cells, 48 h, 400 μg/mL: maintained their respective cytotoxicity
[2]
  Effect on MCF7 cells (in words): small cytoprotective effects
[3]
  Relative hydrophobicity of methionine sulfoxide LOBs: less hydrophobic than their methionine containing counterparts
